Measurements from publication PMC11906766 (Scientific Reports, 2025).

Columns and labels:
[1] = biological target: T1, hMAO-A (Homo sapiens, UniProt P21397); assay: hMAO-A inhibition assay; format: biochemical
T1 sequence (P21397 1-527): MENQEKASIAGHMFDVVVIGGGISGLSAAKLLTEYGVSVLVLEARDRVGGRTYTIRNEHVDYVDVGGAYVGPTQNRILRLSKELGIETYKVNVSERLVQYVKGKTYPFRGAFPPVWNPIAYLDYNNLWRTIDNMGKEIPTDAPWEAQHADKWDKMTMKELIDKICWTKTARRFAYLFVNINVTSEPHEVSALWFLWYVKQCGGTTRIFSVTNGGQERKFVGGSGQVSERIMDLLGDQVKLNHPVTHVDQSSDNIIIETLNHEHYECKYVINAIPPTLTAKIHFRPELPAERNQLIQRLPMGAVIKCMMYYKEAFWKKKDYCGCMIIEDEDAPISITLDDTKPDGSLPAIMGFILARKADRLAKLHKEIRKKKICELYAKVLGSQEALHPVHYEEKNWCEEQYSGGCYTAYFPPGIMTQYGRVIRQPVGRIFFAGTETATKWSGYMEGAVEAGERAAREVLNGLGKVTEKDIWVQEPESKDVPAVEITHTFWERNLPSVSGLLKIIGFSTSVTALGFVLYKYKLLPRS

[2] = biological target: T2, hMAO-B (Homo sapiens, UniProt P27338); assay: hMAO-B inhibition assay; format: biochemical; conditions: for inhibition at 1 µM: read-out: hMAO-B Inhibition (%), at 1 µM
T2 sequence (P27338 1-520): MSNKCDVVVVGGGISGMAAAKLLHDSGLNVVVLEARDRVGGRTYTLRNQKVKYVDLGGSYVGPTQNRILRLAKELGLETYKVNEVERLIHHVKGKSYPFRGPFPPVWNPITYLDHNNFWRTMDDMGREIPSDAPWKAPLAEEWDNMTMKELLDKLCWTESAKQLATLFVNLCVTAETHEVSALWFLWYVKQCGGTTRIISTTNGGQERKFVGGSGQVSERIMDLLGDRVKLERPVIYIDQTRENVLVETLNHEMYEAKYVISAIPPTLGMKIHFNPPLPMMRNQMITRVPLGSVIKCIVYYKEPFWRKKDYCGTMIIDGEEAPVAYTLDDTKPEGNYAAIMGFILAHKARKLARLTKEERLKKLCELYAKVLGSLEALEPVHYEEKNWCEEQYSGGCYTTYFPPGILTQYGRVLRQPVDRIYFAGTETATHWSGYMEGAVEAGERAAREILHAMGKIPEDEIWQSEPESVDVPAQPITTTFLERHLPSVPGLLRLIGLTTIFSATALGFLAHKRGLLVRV

[3] = system: LPS-stimulated BV2 cells; assay: NO, TNF-α and IL-1β production in LPS-stimulated BV2 microglial cells; format: cell-based; conditions: LPS 100 ng/mL, 24 h
Outline: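 BV2 microglia were grown 48 h at 37 °C, then pre-treated with test compound for 6 h at 37 °C under 5% CO2, with 0.5% DMSO as vehicle. Medium was replaced by DMEM containing LPS 100 ng/mL (final) for 24 h at 37 °C. NO in the medium was measured with a nitric oxide assay kit; TNF-α and IL-1β by ELISA. Data are mean ± SD of ≥3 independent experiments, compared by Student's t-test.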

IC50 [1] | inhibition at 1 µM [2] | Compound | other results
> 40 µM | – | O=C(C=Cc1ccccc1)c1ccccc1 [Compound 1, 1,3-diphenyl-2-propen-1-one, reference compound] | –
> 40 µM | 23.8% | O=C(/C=C/c1ccccc1)c1cccs1 [Compound 2, (E)−3-phenyl-1-(thiophen-2-yl)prop-2-en-1-one] | IC50 [2]: 10.6 ± 1.4 µM; Selectivity Index (SI) ([2]; SI = IC50 (hMAO-A) / IC50 (hMAO-B)): > 3
> 40 µM | 27% | O=C(/C=C/c1ccc2ccccc2c1)c1cccs1 [Compound 8, (E)−3-(naphthalen-2-yl)−1-(thiophen-2-yl)prop-2-en-1-one] | –
> 40 µM | 51.7% | COc1ccc(/C=C/C(=O)c2cccs2)cc1 [Compound 9, (E)−3-(4-methoxyphenyl)−1-(thiophen-2-yl)prop-2-en-1-one] | –
> 40 µM | < 5% | COc1ccc(/C=C/C(=O)c2cccs2)cc1OC [Compound 10, (E)−3-(3,4-dimethoxyphenyl)−1-(thiophen-2-yl)prop-2-en-1-one] | –
> 40 µM | 16.6% | COc1ccc(/C=C/C(=O)c2cccs2)cc1O [Compound 11, (E)−3-(3-hydroxy-4-methoxyphenyl)−1-(thiophen-2-yl)prop-2-en-1-one] | –
> 40 µM | 14.5% | COc1ccc(/C=C/C(=O)c2ccc(Cl)s2)cc1OC [Compound 16, (E)−1-(5-chlorothiophen-2-yl)−3-(3,4-dimethoxyphenyl)prop-2-en-1-one] | –
> 40 µM | 12.3% | COc1ccc(/C=C/C(=O)c2ccc(Br)s2)cc1OC [Compound 18, (E)−1-(5-bromothiophen-2-yl)−3-(3,4-dimethoxyphenyl)prop-2-en-1-one] | –
> 40 µM | 28.2% | COc1ccc(/C=C/C(=O)c2ccc(C)s2)cc1O [Compound 19, (E)−3-(3-hydroxy-4-methoxyphenyl)−1-(5-methylthiophen-2-yl)prop-2-en-1-one] | –
> 40 µM | < 5% | COc1ccc(/C=C/C(=O)c2ccco2)cc1O [Compound 20, (E)−1-(furan-2-yl)−3-(3-hydroxy-4-methoxyphenyl)prop-2-en-1-one] | –
> 40 µM | < 5% | COc1ccc(/C=C/C(=O)c2ccc(C)o2)cc1O [Compound 21, (E)−3-(3-hydroxy-4-methoxyphenyl)−1-(5-methylfuran-2-yl)prop-2-en-1-one] | –
> 40 µM | < 5% | COc1ccc(/C=C/C(=O)c2ccc[nH]2)cc1O [Compound 22, (E)−3-(3-hydroxy-4-methoxyphenyl)−1-(1H-pyrrol-2-yl)prop-2-en-1-one] | –
– | – | lipopolysaccharide [LPS] | level of IL-1β compared to the control group [3]: 30.4 fold; level of NO compared to the control group [3]: 11.4 fold; level of TNF-α compared to the control group [3]: 26.3 fold
